This note sets out measurements from PMC3268775 (Journal of the American Chemical Society, 2012).

In experiment [1] the target is T1, Y730F-α2 (Escherichia coli, UniProt P00452, Y730F).
T1 sequence (P00452 1-761 Y730F): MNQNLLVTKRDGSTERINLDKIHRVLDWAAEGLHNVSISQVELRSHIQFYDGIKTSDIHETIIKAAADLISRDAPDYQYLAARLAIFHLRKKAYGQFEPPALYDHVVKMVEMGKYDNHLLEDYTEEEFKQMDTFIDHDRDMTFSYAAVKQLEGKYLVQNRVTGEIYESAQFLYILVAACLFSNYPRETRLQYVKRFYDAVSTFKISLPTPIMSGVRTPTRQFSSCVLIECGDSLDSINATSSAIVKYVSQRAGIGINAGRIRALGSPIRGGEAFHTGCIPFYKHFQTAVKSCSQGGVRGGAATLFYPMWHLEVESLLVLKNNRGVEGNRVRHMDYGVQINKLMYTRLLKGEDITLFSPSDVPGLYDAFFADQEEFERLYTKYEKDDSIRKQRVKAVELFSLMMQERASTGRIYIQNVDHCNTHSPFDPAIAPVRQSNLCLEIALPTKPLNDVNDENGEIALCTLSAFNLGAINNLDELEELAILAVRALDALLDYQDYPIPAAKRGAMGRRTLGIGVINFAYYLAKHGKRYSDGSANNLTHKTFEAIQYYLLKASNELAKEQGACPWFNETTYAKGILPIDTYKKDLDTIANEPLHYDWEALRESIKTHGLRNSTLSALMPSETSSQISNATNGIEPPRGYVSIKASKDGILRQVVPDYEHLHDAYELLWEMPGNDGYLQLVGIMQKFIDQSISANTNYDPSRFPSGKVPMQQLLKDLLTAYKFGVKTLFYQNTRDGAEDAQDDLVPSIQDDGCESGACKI
The experiment can be described thus: Flash-quench transient absorption: •F3Y radical in presence of Y730F-α2. It is filed as biochemical. To be noted: for radical lifetime change / radical injection (in words): Y730F-α2; for •F3Y lifetime: monoexponential, 50 μM peptide. The essentials:
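Laser flash-quench transient absorption at 23 °C in 50 mM sodium borate, pH 8.3, 15 mM MgSO4, 5% v/v glycerol. Final mix: 50 μM Re-labelled test peptide, 100 μM α2 mutant, 1 mM Ru(NH3)6Cl3, 1 mM CDP, 3 mM ATP, flowing through the cuvette. α2 was N-terminally His6-tagged E. coli protein, IPTG-induced in BL21(DE3) and Ni-NTA purified. Excitation was a 7 ns 355 nm pulse. Decays averaged 3–6 traces and were fitted by weighted least squares from 1 μs.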

A short description of experiment [2]: Transient absorption of the charge-separated state, free peptide. The experiment is classed as physicochemical. As to conditions: 50 μM peptide, 50 mM sodium borate pH 8.3, λexc 355 nm. Summed up:
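Transient absorption decays were read at 380, 480 (Re excited state), 525 (bpy anion) and 425 nm (F3Y radical). ΔOD came from PMT voltage against the pre-flash baseline. Short decays were fitted from the maximum-amplitude point, averaging 3–6 traces.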

The subject of experiment [3] is α2 mutants. The experiment can be described thus: Charge-separated state lifetime in presence of α2 proteins. It is filed as physicochemical, Escherichia coli. As to conditions: each of the protein mutants, in words.
For experiment [4], the target named is T2, C439S-α2 (Escherichia coli, UniProt P00452, C439S).
T2 sequence (P00452 1-761 C439S): T1 sequence (P00452 1-761 Y730F) with C439S, F730Y
The experiment can be described thus: Flash-quench transient absorption: •F3Y radical in presence of C439S-α2. It is filed as biochemical.

Setting [5] is: C439S-α2, average across three wavelengths (395, 410, 425 nm).

Substitutions are numbered along the chain they refer to. Numbered stars: 1 amine (or outer) side, 2 acyl side, 3 side chain; on linkers, the order of the positions; unused ones are H or OH. Square brackets hold non-standard residues; d marks the D form. Peptide text beside a SMILES is read from it. * marks the point of attachment. Isonicotinoyl(2-(4-Me-2-Py)) = Cc1ccnc(-c2cc(C(=O)*)ccn2)c1; X1 = O=C([C@H](Cc1c(F)cc(O)c(F)c1F)N[*:1])[*:2]

For the molecule `CC[C@H](C)[C@H](NC(=O)[C@H](CCC(N)=O)NC(=O)CNC(=O)[C@@H](NC(=O)[C@H](CC(C)C)NC(=O)[C@H](Cc1c(F)cc(O)c(F)c1F)NC(=O)c1ccnc(-c2cc(C)ccn2)c1)C(C)C)C(=O)N[C@@H](CC(=O)O)C(=O)N[C@@H](CO)C(=O)N[C@@H](CCC(=O)O)C(=O)N[C@H](C(=O)N[C@@H](CC(=O)O)C(=O)N[C@H](C(=O)N[C@@H](CC(=O)O)C(=O)N[C@@H](CC(=O)O)C(=O)N[C@@H](CC(C)C)C(=O)N[C@@H](CO)C(=O)N[C@@H](CC(N)=O)C(=O)N[C@@H](Cc1ccccc1)C(=O)N[C@@H](CCC(N)=O)C(=O)N[C@@H](CC(C)C)C(=O)O)[C@@H](C)O)C(C)C` [[Re]–F3Y–βC19] ({Isonicotinoyl(2-(4-Me-2-Py))}-[X1]LVGQIDSEVDTDDLSNFQL-OH; N-terminus and C-terminus assumed), the “radical lifetime change / radical injection (in words)” value is “radical injection into the surface of the protein is blocked” in experiment [1] and “no significant change in radical lifetime” in experiment [1] (listed as [Re]–•F3Y–βC19). Also, the “•F3Y lifetime” value in experiment [1] (Y730F-α2, 395 nm, 100 μM α2, pH 8.3) was 14.4 ± 0.2 μs; in experiment [1] (Y730F-α2, 410 nm, 100 μM α2, pH 8.3), 13.7 ± 0.2 μs; in experiment [1] (Y730F-α2, 425 nm, 100 μM α2, 1 mM Ru(NH3)6Cl3, 1 mM CDP, 3 mM ATP, borate pH 8.3), 14.0 ± 0.2 μs. Further, the “decay time constant of transient signal, [Re^I]*” value is 60 ± 2 ns in experiment [2] (λdet 380 nm, 1 mM CDP, 3 mM ATP, 15 mM MgSO4, 5% glycerol) and 61 ± 2 ns in experiment [2] (λdet 480 nm). Moreover, the “charge-separated state lifetime vs protein mutant” value in experiment [3] was “Identical lifetimes”. Also, the “•F3Y radical decay profile (in words)” value in experiment [4] (C439S-α2) is “biexponential decay owing to the contribution of a significantly shorter lifetime component”. Also, the “•F3Y radical decay: small amplitude component ("on" state)” value in experiment [4] (C439S-α2) is listed as 20%. The “amplitude of long phase” value in experiment [4] (C439S-α2, 395 nm) came out at 81%. Moreover, in experiment [4] (C439S-α2, 395 nm), the “amplitude of short phase” value amounted to 19%. Besides, in experiment [4] (C439S-α2, 395 nm, biexponential), the “•F3Y lifetime, short phase” value came to 2.2 ± 1 μs. In addition, the “•F3Y lifetime, long phase” value in experiment [4] (C439S-α2, 395 nm, biexponential, 50 μM peptide, 100 μM C439S-α2, 1 mM Ru(NH3)6Cl3, 1 mM CDP, 3 mM ATP, borate pH 8.3) was determined as 17.3 ± 0.9 μs. In addition, in experiment [4] (setting [5]), the “•F3Y lifetime, "off" state” value worked out at 16.9 ± 0.7 μs. Moreover, the “•F3Y lifetime, "on" state” value in experiment [4] (setting [5]) was 2.5 ± 1.0 μs.
